Results on 24 compounds are retold here after ChEMBL document CHEMBL1145971, “Design and synthesis of the potent, orally available, brain-penetrable arylpyrazole class of neuropeptide Y5 receptor antagonists” (J Med Chem, 2003).

In series [1] the target is T1, Neuropeptide Y receptor type 5 (Homo sapiens, UniProt Q15761).
T1 sequence (Q15761 whole entry): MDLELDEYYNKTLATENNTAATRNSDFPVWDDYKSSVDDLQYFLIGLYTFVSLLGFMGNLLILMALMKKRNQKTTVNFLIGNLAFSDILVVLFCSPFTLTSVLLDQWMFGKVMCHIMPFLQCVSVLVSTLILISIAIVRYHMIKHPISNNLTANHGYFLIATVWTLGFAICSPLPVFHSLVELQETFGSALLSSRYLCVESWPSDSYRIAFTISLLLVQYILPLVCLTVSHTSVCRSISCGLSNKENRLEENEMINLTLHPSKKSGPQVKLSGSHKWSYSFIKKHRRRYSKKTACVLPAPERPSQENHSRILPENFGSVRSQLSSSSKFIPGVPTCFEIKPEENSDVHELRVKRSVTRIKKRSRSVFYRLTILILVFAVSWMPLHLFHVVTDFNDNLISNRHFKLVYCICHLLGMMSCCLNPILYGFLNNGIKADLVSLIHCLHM
Nature of the series: Inhibition of [125I]PYY binding human recombinant Neuropeptide Y receptor type 5 in LMtk-cells. The procedure, abridged:
(§1)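 Radioligand displacement used [125I]PYY on human recombinant Y5 receptors expressed in LMtk- cells. Values are mean ± SE, n = 3.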

The target in series [2] is T1, Neuropeptide Y receptor type 5. The experiment in a line: Inhibition of [125I]PYY binding to human recombinant Neuropeptide Y receptor type 5 in LMtk-cells. The method in brief:
as §1

Series [3] has the same target. Nature of the series: Antagonistic activity of compound was determined by its ability to inhibit NPY induced [Ca2+]i increases in CHO cells which expressed the recombinant human Neuropeptide Y receptor type 5. The format is functional, cell-based. The procedure, abridged:
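Human recombinant Y5 receptor co-expressed with Gqi5 in CHO cells. Cells were stimulated with 100 nM NPY and inhibition of the intracellular Ca2+ rise was measured. IC50 is given as mean ± SE, n = 3.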

A short description of series [4]: Time required for peak plasma concentration was determined for compound in SD rats when administered perorally at 10 mg/kg. Conditions: Sprague-Dawley, rat, po. Details: dose 10 mg/kg, route oral. The class given is ADME, organism-based. The procedure, abridged:
(§2)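 Pharmacokinetics in SD rats: intravenous dose 1 mg/kg and oral dose 10 mg/kg. Parameters derived from plasma levels were t1/2, Vdss and CLtot (iv), and t1/2, Tmax, Cmax and F (po).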

The nature of series [5]: Volume of distribution was determined in SD rats when administered intravenously, at 1 mg/kg compound dosage. The format is ADME, organism-based. Conditions: Sprague-Dawley, rat, in vivo, iv, read-out: Vdss. Details: dose 1 mg/kg, route intravenous. The procedure, abridged:
as §2

The nature of series [6]: Half life (10 mg/kg) was determined in SD rats when administered perorally. The class given is ADME, organism-based. Conditions: Sprague-Dawley, rat, in vivo, po. The procedure, abridged: as §2
The nature of series [7]: Bioavailability was determined for compound in SD rats when administered perorally at 10 mg/kg. The format is ADME, organism-based. Conditions: Sprague-Dawley, rat, in vivo, po, read-out: Fmean. The procedure, abridged: as §2
Series [8] in a line: Half life (1 mg/kg) was determined in SD rats when administered intravenously. The class given is ADME, organism-based. Conditions: Sprague-Dawley, rat, in vivo, iv. The method in brief:
as §2

For another series, the system named is Rattus norvegicus. The experiment in a line: Peak plasma concentration was determined for compound in SD rats when administered perorally at 10 mg/kg. The format is ADME, organism-based. The arrangement: dose 10 mg/kg, route oral. Conditions: in vivo, po. The method in brief: as §2
Series [9] in a line: The concentration in brain was determined in SD rats at 2 hr after peroral administration of 10 mg/kg. Conditions: Sprague-Dawley, rat, po. Details: dose 10 mg/kg, route oral. The class given is ADME, organism-based.
Series [10] can be described thus: Total body clearance was determined in SD rats when administered intravenously, at 1 mg/kg compound dosage. The format is ADME, organism-based. The arrangement: dose 1 mg/kg, route intravenous. Conditions: Sprague-Dawley, rat, in vivo, iv, read-out: CLtotal. The method in brief: as §2

As usually defined, the IC50 is the midpoint of a concentration-inhibition curve. On to `O=C(Nc1cc(-c2ccc(Cl)cc2)n[nH]1)c1cccc2ccccc12`, for which the half-maximal inhibitory concentration (IC50) in series [1] is greater than 1000 nM.

As a reminder, the Ki is the dissociation constant of the complex between target and ligand, obtained from inhibition or displacement. Consider `COc1ccc(-c2cc(NC(=O)Cc3ccc4ccccc4c3)[nH]n2)cc1OC`, for which, in series [2], the Ki was found to be 8.3 nM.

Consider `Cc1ccc(-c2cc(NC(=O)C3Cc4ccccc4C3)[nH]n2)cc1`, for which the Ki in series [2] amounted to 80 nM.

As a reminder, the Tmax is the time from dosing to the highest level. By half-life is commonly meant how long it takes for the measured level to halve. Read a low half-life as fast loss. By Cmax is commonly meant the maximum level reached in the sampled fluid or tissue. For `CCc1cc(-c2cc(NC(=O)C3Cc4ccc5ccccc5c4C3)[nH]n2)ccn1` (stereo in doubt; (-)-7), the IC50 in [3] stood at 14 nM. Moreover, the Tmax in series [4] amounted to 2 h. Further, in [2], the inhibitory constant (Ki) was 3.5 nM. In addition, in series [5], the Vd was found to be 0.62 L/kg. The values for the half-life in series [6] and in series [8] were 114 min and 52.8 min, respectively. Besides, the bioavailability in series [7] came out at 70%. In the series on Rattus norvegicus, this compound registered a Cmax of 5 µM. In [9], the concentration at 2 h was 450 nM. Moreover, in series [10], the clearance was 9.52 mL/min/kg.

With `O=C(Cc1ccccc1)Nc1cc(-c2ccc(Cl)cc2)n[nH]1`, the half-maximal inhibitory concentration (IC50) in series [1] came out at 803 nM.

With `O=C(Nc1cc(-c2ccc(Cl)cc2)n[nH]1)C1Cc2ccccc2C1`, in [2], the Ki was determined as 59 nM.

In the case of `O=C(CCc1ccccc1)Nc1cc(-c2ccc(Cl)cc2)n[nH]1`, in series [1], the IC50 was greater than 1000 nM.

On to `O=C(Cc1ccc2ccccc2c1)Nc1cc(-c2ccc(Cl)cc2)n[nH]1`, for which the IC50 in [1] was 47 nM.

As for `O=C(Nc1cc(-c2ccc(Cl)cc2)n[nH]1)c1ccccc1`, the IC50 in series [1] was greater than 1000 nM.

In the case of `COc1ccc(-c2cc(NC(=O)C3Cc4ccccc4C3)[nH]n2)cc1`, in series [2], the Ki was determined as 62 nM.

Regarding `O=C(Nc1cc(-c2ccc(Cl)cc2)n[nH]1)c1ccc(-c2ccccc2)cc1`, the IC50 in series [1] was greater than 1000 nM.

As for `CCc1cc(-c2cc(NC(=O)C3Cc4ccc5ccccc5c4C3)[nH]n2)ccn1` (stereo in doubt; (+)-7), the IC50 in [3] was 28 nM. Moreover, the inhibitory constant (Ki) in [2] worked out at 25 nM.

With `O=C(Nc1cc(-c2ccccc2)[nH]n1)C1Cc2ccccc2C1`, the Ki in [2] came out at 260 nM.

Turning to `O=C(Cc1cccc2ccccc12)Nc1cc(-c2ccc(Cl)cc2)n[nH]1`, the IC50 in [1] was found to be 317 nM.

Consider `CCc1cc(-c2cc(NC(=O)C3Cc4ccc5ccccc5c4C3)[nH]n2)ccn1` (racemic), for which, in [2], the inhibitory constant (Ki) came out at 7.3 nM.

Turning to `O=C(CCCc1ccccc1)Nc1cc(-c2ccc(Cl)cc2)n[nH]1`, in series [1], the 50% inhibitory concentration (IC50) turned out to be 443 nM.

For the compound `O=C(Nc1cc(-c2ccc(Cl)cc2)n[nH]1)c1ccc2ccccc2c1`, in [1], the concentration for half-maximal inhibition (IC50) was greater than 1000 nM.

Take `COc1ccc(-c2cc(NC(=O)C3Cc4ccc5ccccc5c4C3)[nH]n2)cc1OC` (racemic): the inhibitory constant (Ki) in [2] is 2.8 nM.

As to `O=C(Nc1cc(-c2ccncc2)[nH]n1)C1Cc2ccc3ccccc3c2C1` (racemic), the Ki in series [2] is 10 nM.

In the case of `COc1ccc(-c2cc(NC(=O)C3Cc4ccccc4C3)[nH]n2)cc1OC`, in series [2], the inhibition constant Ki came out at 33 nM.

Consider `O=C(Nc1cc(-c2cccc(Cl)c2)n[nH]1)C1Cc2ccccc2C1`, for which the inhibition constant (Ki) in [2] turned out to be 120 nM.

For the compound `CC(C)Oc1ccc(-c2cc(NC(=O)C3Cc4ccccc4C3)[nH]n2)cc1`, the Ki in series [2] stood at 92 nM.

On to `O=C(O)CCc1cccc(CC(=O)Nc2cc(-c3ccc(Cl)cc3)n[nH]2)c1`, for which, in series [1], the half-inhibitory concentration (IC50) was 16.3 nM. Moreover, the Ki in series [2] was found to be 16 nM.

Take `O=C(Nc1cc(-c2ccccc2Cl)n[nH]1)C1Cc2ccccc2C1`: the inhibitory constant (Ki) in series [2] is 450 nM.
